Reference: ChEMBL document CHEMBL4152188, “Design, synthesis and biological evaluation of C(4) substituted monobactams as antibacterial agents against multidrug-resistant Gram-negative bacteria” (Eur J Med Chem, 2018)
≈ marks a conversion by molar mass, not a printed value.

Columns and labels:
Format in all cases: functional
[1] = system: Escherichia coli; experiment: Antibacterial activity against extended-spectrum beta-lactamase producing Escherichia coli isolate 212648 after 18 hrs by CLSI broth microdilution method; settings: isolate 212648, 18 h
[2] = system: Escherichia coli; experiment: Antibacterial activity against Escherichia coli isolate 210737 after 18 hrs by CLSI broth microdilution method; settings: isolate 210737, 18 h
[3] = system: Escherichia coli; experiment: Antibacterial activity against extended-spectrum beta-lactamase producing Escherichia coli isolate 208687 after 18 hrs by CLSI broth microdilution method; settings: isolate 208687, 18 h
[4] = system: Escherichia coli; experiment: Antibacterial activity against extended-spectrum beta-lactamase producing Escherichia coli isolate 208687 after 18 hrs in presence of BPL by CLSI broth microdilution method; settings: isolate 208687, 18 h
Outline: (§1)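 CLSI broth microdilution against clinical isolates (ESBL E. coli, KPC-2 MDR K. pneumoniae, IMP-4 MDR P. aeruginosa; five per species). Iron limitation: Mueller-Hinton broth supplemented with 16 mg/liter 2,2'-bipyridyl to complex iron and induce iron uptake systems. Read-out: MIC.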

[5] = system: Escherichia coli; experiment: Antibacterial activity against Escherichia coli isolate 210737 after 18 hrs in presence of BPL by CLSI broth microdilution method; settings: isolate 210737, 18 h; outline: as §1
[6] = system: Escherichia coli; experiment: Antibacterial activity against extended-spectrum beta-lactamase producing Escherichia coli isolate 212648 after 18 hrs in presence of BPL by CLSI broth microdilution method; settings: isolate 212648, 18 h; outline: as §1
[7] = system: Escherichia coli; experiment: Antibacterial activity against extended-spectrum beta-lactamase producing Escherichia coli isolate 209285 after 18 hrs by CLSI broth microdilution method; settings: isolate 209285, 18 h
[8] = system: Escherichia coli; experiment: Antibacterial activity against extended-spectrum beta-lactamase producing Escherichia coli isolate 209285 after 18 hrs in presence of BPL by CLSI broth microdilution method; settings: isolate 209285, 18 h; outline: as §1
[9] = system: Escherichia coli; experiment: Antibacterial activity against extended-spectrum beta-lactamase producing Escherichia coli isolate 106342 after 18 hrs by CLSI broth microdilution method; settings: isolate 106342, 18 h
[10] = system: Escherichia coli; experiment: Antibacterial activity against extended-spectrum beta-lactamase producing Escherichia coli isolate 106342 after 18 hrs in presence of BPL by CLSI broth microdilution method; settings: isolate 106342, 18 h; outline: as §1
[11] = system: Escherichia coli; experiment: Selectivity index, ratio of MIC for against extended-spectrum beta-lactamase producing Escherichia coli isolate 106342 to MIC for extended-spectrum beta-lactamase producing Escherichia coli isolate 106342 in presence of BPL
[12] = system: Klebsiella pneumoniae; experiment: Antibacterial activity against KPC-2 producing Klebsiella pneumoniae isolate 212423 after 18 hrs by CLSI broth microdilution method; settings: isolate 212423, 18 h
[13] = system: Klebsiella pneumoniae; experiment: Antibacterial activity against KPC-2 producing Klebsiella pneumoniae isolate 212423 after 18 hrs in presence of BPL by CLSI broth microdilution method; settings: isolate 212423, 18 h; outline: as §1
[14] = system: Klebsiella pneumoniae; experiment: Antibacterial activity against KPC-2 producing Klebsiella pneumoniae isolate 209632 after 18 hrs by CLSI broth microdilution method; settings: isolate 209632, 18 h
[15] = system: Klebsiella pneumoniae; experiment: Antibacterial activity against KPC-2 producing Klebsiella pneumoniae isolate 209632 after 18 hrs in presence of BPL by CLSI broth microdilution method; settings: isolate 209632, 18 h; outline: as §1
[16] = system: Klebsiella pneumoniae; experiment: Antibacterial activity against KPC-2 producing Klebsiella pneumoniae isolate 209735 after 18 hrs by CLSI broth microdilution method; settings: isolate 209735, 18 h
[17] = system: Klebsiella pneumoniae; experiment: Antibacterial activity against KPC-2 producing Klebsiella pneumoniae isolate 209735 after 18 hrs in presence of BPL by CLSI broth microdilution method; settings: isolate 209735, 18 h; outline: as §1
[18] = system: Klebsiella pneumoniae; experiment: Antibacterial activity against KPC-2 producing Klebsiella pneumoniae isolate 212232 after 18 hrs by CLSI broth microdilution method; settings: isolate 212232, 18 h
[19] = system: Klebsiella pneumoniae; experiment: Antibacterial activity against KPC-2 producing Klebsiella pneumoniae isolate 212232 after 18 hrs in presence of BPL by CLSI broth microdilution method; settings: isolate 212232, 18 h; outline: as §1
[20] = system: Klebsiella pneumoniae; experiment: Antibacterial activity against KPC-2 producing Klebsiella pneumoniae isolate 212229 after 18 hrs by CLSI broth microdilution method; settings: isolate 212229, 18 h
[21] = system: Klebsiella pneumoniae; experiment: Antibacterial activity against KPC-2 producing Klebsiella pneumoniae isolate 212229 after 18 hrs in presence of BPL by CLSI broth microdilution method; settings: isolate 212229, 18 h; outline: as §1
[22] = system: Pseudomonas aeruginosa; experiment: Antibacterial activity against IMP-4 producing Pseudomonas aeruginosa isolate 212886 after 18 hrs by CLSI broth microdilution method; settings: isolate 212886, 18 h
[23] = system: Pseudomonas aeruginosa; experiment: Antibacterial activity against IMP-4 producing Pseudomonas aeruginosa isolate 212886 after 18 hrs in presence of BPL by CLSI broth microdilution method; settings: isolate 212886, 18 h; outline: as §1
[24] = system: Pseudomonas aeruginosa; experiment: Selectivity index, ratio of MIC for against IMP-4 producing Pseudomonas aeruginosa isolate 212886 to MIC for against IMP-4 producing Pseudomonas aeruginosa isolate 212886 in presence of BPL
[25] = system: Pseudomonas aeruginosa; experiment: Antibacterial activity against IMP-4 producing Pseudomonas aeruginosa isolate 209471 after 18 hrs by CLSI broth microdilution method; settings: isolate 209471, 18 h
[26] = system: Pseudomonas aeruginosa; experiment: Antibacterial activity against IMP-4 producing Pseudomonas aeruginosa isolate 209471 after 18 hrs in presence of BPL by CLSI broth microdilution method; settings: isolate 209471, 18 h; outline: as §1
[27] = system: Pseudomonas aeruginosa; experiment: Selectivity index, ratio of MIC for against IMP-4 producing Pseudomonas aeruginosa isolate 209471 to MIC for against IMP-4 producing Pseudomonas aeruginosa isolate 209471 in presence of BPL
[28] = system: Pseudomonas aeruginosa; experiment: Antibacterial activity against IMP-4 producing Pseudomonas aeruginosa isolate 208247 after 18 hrs by CLSI broth microdilution method; settings: isolate 208247, 18 h
[29] = system: Pseudomonas aeruginosa; experiment: Antibacterial activity against IMP-4 producing Pseudomonas aeruginosa isolate 208247 after 18 hrs in presence of BPL by CLSI broth microdilution method; settings: isolate 208247, 18 h; outline: as §1
[30] = system: Pseudomonas aeruginosa; experiment: Selectivity index, ratio of MIC for against IMP-4 producing Pseudomonas aeruginosa isolate 208247 to MIC for against IMP-4 producing Pseudomonas aeruginosa isolate 208247 in presence of BPL
[31] = system: Pseudomonas aeruginosa; experiment: Antibacterial activity against IMP-4 producing Pseudomonas aeruginosa isolate 209321 after 18 hrs by CLSI broth microdilution method; settings: isolate 209321, 18 h
[32] = system: Pseudomonas aeruginosa; experiment: Antibacterial activity against IMP-4 producing Pseudomonas aeruginosa isolate 209321 after 18 hrs in presence of BPL by CLSI broth microdilution method; settings: isolate 209321, 18 h; outline: as §1
[33] = system: Pseudomonas aeruginosa; experiment: Selectivity index, ratio of MIC for against IMP-4 producing Pseudomonas aeruginosa isolate 209321 to MIC for against IMP-4 producing Pseudomonas aeruginosa isolate 209321 in presence of BPL
[34] = system: Pseudomonas aeruginosa; experiment: Antibacterial activity against IMP-4 producing Pseudomonas aeruginosa isolate 207272 after 18 hrs by CLSI broth microdilution method; settings: isolate 207272, 18 h
[35] = system: Pseudomonas aeruginosa; experiment: Antibacterial activity against IMP-4 producing Pseudomonas aeruginosa isolate 207272 after 18 hrs in presence of BPL by CLSI broth microdilution method; settings: isolate 207272, 18 h; outline: as §1
[36] = system: Pseudomonas aeruginosa; experiment: Selectivity index, ratio of MIC for against IMP-4 producing Pseudomonas aeruginosa isolate 207272 to MIC for against IMP-4 producing Pseudomonas aeruginosa isolate 207272 in presence of BPL

- MIC [1]: > 64 µg/mL
- MIC [2]: > 64 µg/mL
- MIC [3]: > 64 µg/mL
- MIC [4]: > 64 µg/mL
- MIC [5]: > 64 µg/mL
- MIC [6]: > 64 µg/mL
- MIC [7]: > 64 µg/mL
- MIC [8]: > 64 µg/mL
- MIC [9]: 64 µg/mL (≈ 118 µM)
- MIC [10]: 64 µg/mL
- MIC [12]: > 64 µg/mL
- MIC [13]: > 64 µg/mL
- MIC [14]: > 64 µg/mL
- MIC [15]: > 64 µg/mL
- MIC [16]: > 64 µg/mL
- MIC [17]: > 64 µg/mL
- MIC [18]: > 64 µg/mL
- MIC [19]: > 64 µg/mL
- MIC [20]: > 64 µg/mL
- MIC [21]: > 64 µg/mL
- MIC [22]: > 64 µg/mL
- MIC [23]: > 64 µg/mL
- MIC [25]: > 64 µg/mL
- MIC [26]: > 64 µg/mL
- MIC [28]: 64 µg/mL (≈ 118 µM)
- MIC [29]: 32 µg/mL
- MIC [31]: 64 µg/mL (≈ 118 µM)
- MIC [32]: 64 µg/mL
- MIC [34]: > 64 µg/mL
- MIC [35]: > 64 µg/mL
SMILES: C#CC1[C@H](NC(=O)/C(=N\OC(c2cc(=O)c(O)cn2O)C(C)C)c2csc(N)n2)C(=O)N1S(=O)(=O)O (stereo partly specified)
- Selectivity Index [11]: 1
- Selectivity Index [24]: 1 - 2
- Selectivity Index [27]: 1 - 2
- Selectivity Index [30]: 2
- Selectivity Index [33]: 1
- Selectivity Index [36]: 1 - 2
